From ChEMBL document CHEMBL4229335 (Eur J Med Chem, 2018)
Activity calls are given as the source filed them. No cut-off for these calls is given here.

Columns and labels:
L02 = experiment: Antiproliferative activity against human LO2 cells after 72 hrs by MTT assay; assay type: cell-based; settings: L02, 72 h
In short: (§1)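 MTT assay with 72 h exposure to graded concentrations in triplicate. MTT solution then DMSO were added, followed by 10 min at room temperature, with absorbance read at 490 nm. IC50 is reported as the mean of three independent experiments. 5-FU served as positive control.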

Bel7402/5-FU = experiment: Antiproliferative activity against human Bel7402/5-FU cells after 72 hrs by MTT assay; assay type: functional, cell-based; in short: as §1
HL-60 = experiment: Antiproliferative activity against human HL60 cells after 72 hrs by MTT assay; assay type: functional, cell-based; settings: HL-60, 72 h; in short: as §1
PC-3 = experiment: Antiproliferative activity against human PC3 cells after 72 hrs by MTT assay; assay type: functional, cell-based; settings: PC-3, 72 h; in short: as §1
Bel-7402 [1] = experiment: Antiproliferative activity against human Bel7402 cells after 72 hrs by MTT assay; assay type: functional, cell-based; settings: Bel-7402, 72 h; in short: as §1
[2] = Selectivity index, ratio of IC50 for human LO2 cells to IC50 for human Bel7402 cells; assay type: toxicity; settings: LO2 cells versus Bel7402 cells, read-out: Ratio IC50
In short: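 SI was calculated as IC50 in L-02 normal liver cells divided by IC50 in Bel-7402 cells, both from the 72 h MTT assay.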

Bel-7402 [3] = experiment: Induction of mitochondrial membrane potential loss in human Bel7402 cells at 1.2 uM after 48 hrs by JC-1 dye-based flow cytometric analysis (reference value: 7.20%); assay type: functional
In short: (§2)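 Bel-7402 cells were exposed in triplicate for 48 h to compound or vehicle. Cells were washed with PBS and stained with JC-1 in the dark. The fraction of cells with collapsed versus intact mitochondrial membrane potential was counted by flow cytometry.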

Bel-7402 [4] = experiment: Induction of apoptosis in human Bel7402 cells assessed as necrotic cells at 0.4 uM after 24 hrs by Annexin V-FITC/propidium iodide staining-based flow cytometric analysis (reference value: 11.96%); assay type: functional
Bel-7402 [5] = experiment: Cell cycle arrest in human Bel7402 cells assessed as accumulation of cells at S phase at 0.8 uM after 48 hrs by propidium iodide staining-based flow cytometric analysis (reference value: 12.92%); assay type: functional
In short: (§3)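 Bel-7402 cells were seeded in 6-well plates and grown 24 h at 37 °C. Compound in DMSO was added in triplicate, with DMSO-only controls, for 48 h. Cells were then centrifuged, fixed in 70% ethanol at 4 °C and stained with propidium iodide. DNA content was measured by flow cytometry to give cell-cycle phase distribution.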

Bel-7402 [6] = experiment: Cell cycle arrest in human Bel7402 cells assessed as G2/G1 phase ratio level at 1.2 uM after 48 hrs by propidium iodide staining-based flow cytometric analysis (reference value: 1.82%); assay type: functional; in short: as §3
Bel-7402 [7] = experiment: Induction of apoptosis in human Bel7402 cells assessed as necrotic cells at 1.2 uM after 24 hrs by Annexin V-FITC/propidium iodide staining-based flow cytometric analysis (reference value: 11.96%); assay type: functional
Bel-7402 [8] = experiment: Induction of apoptosis in human Bel7402 cells assessed as late apoptotic cells at 1.2 uM after 24 hrs by Annexin V-FITC/propidium iodide staining-based flow cytometric analysis (reference value: 0.96%); assay type: functional
Bel-7402 [9] = experiment: Induction of apoptosis in human Bel7402 cells assessed as necrotic cells at 0.8 uM after 24 hrs by Annexin V-FITC/propidium iodide staining-based flow cytometric analysis (reference value: 11.96%); assay type: functional
Bel-7402 [10] = experiment: Induction of mitochondrial membrane potential loss in human Bel7402 cells at 0.4 uM after 48 hrs by JC-1 dye-based flow cytometric analysis (reference value: 7.20%); assay type: functional; in short: as §2
Bel-7402 [11] = experiment: Induction of apoptosis in human Bel7402 cells assessed as upregulation of p53 expression after 48 hrs by Western blot analysis; assay type: functional, cell-based
In short: (§4)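 Bel-7402 cells were treated in triplicate for 48 h at 0, 0.4, 0.8 and 1.2 µM. Protein content of lysates was determined, then lysates were run on 10% SDS-PAGE and transferred to nitrocellulose. Membranes were blocked with 5% fat-free milk, probed with monoclonal antibodies and detected by ECL chemiluminescence.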

Bel-7402 [12] = experiment: Induction of apoptosis in human Bel7402 cells assessed as late apoptotic cells at 0.4 uM after 24 hrs by Annexin V-FITC/propidium iodide staining-based flow cytometric analysis (reference value: 0.96%); assay type: functional
Bel-7402 [13] = experiment: Induction of apoptosis in human Bel7402 cells assessed as early apoptotic cells at 1.2 uM after 24 hrs by Annexin V-FITC/propidium iodide staining-based flow cytometric analysis (reference value: 1.07%); assay type: functional
Bel-7402 [14] = experiment: Induction of mitochondrial membrane potential loss in human Bel7402 cells at 0.8 uM after 48 hrs by JC-1 dye-based flow cytometric analysis (reference value: 7.20%); assay type: functional; in short: as §2
Bel-7402 [15] = experiment: Induction of apoptosis in human Bel7402 cells assessed as upregulation of caspase9 expression after 48 hrs by Western blot analysis; assay type: functional, cell-based; in short: as §4
Bel-7402 [16] = experiment: Induction of apoptosis in human Bel7402 cells assessed as upregulation of Bax expression after 48 hrs by Western blot analysis; assay type: functional, cell-based; in short: as §4
Bel-7402 [17] = experiment: Cell cycle arrest in human Bel7402 cells assessed as accumulation of cells at G1 phase at 0.4 uM after 48 hrs by propidium iodide staining-based flow cytometric analysis (reference value: 63.55%); assay type: functional; in short: as §3
Bel-7402 [18] = experiment: Cell cycle arrest in human Bel7402 cells assessed as accumulation of cells at G1 phase at 0.8 uM after 48 hrs by propidium iodide staining-based flow cytometric analysis (reference value: 63.55%); assay type: functional; in short: as §3
Bel-7402 [19] = experiment: Cell cycle arrest in human Bel7402 cells assessed as accumulation of cells at G2 phase at 0.4 uM after 48 hrs by propidium iodide staining-based flow cytometric analysis (reference value: 23.53%); assay type: functional; in short: as §3
Bel-7402 [20] = experiment: Induction of mitochondrial membrane potential in human Bel7402 cells after 48 hrs by JC-1 dye-based flow cytometric analysis; assay type: functional, cell-based; in short: as §2
Bel-7402 [21] = experiment: Induction of apoptosis in human Bel7402 cells assessed as upregulation of cytochrome C expression after 48 hrs by Western blot analysis; assay type: functional, cell-based; in short: as §4
Bel-7402 [22] = experiment: Cell cycle arrest in human Bel7402 cells assessed as accumulation of cells at G1 phase at 1.2 uM after 48 hrs by propidium iodide staining-based flow cytometric analysis (reference value: 63.55%); assay type: functional; in short: as §3
Bel-7402 [23] = experiment: Cell cycle arrest in human Bel7402 cells assessed as accumulation of cells at G2 phase at 0.8 uM after 48 hrs by propidium iodide staining-based flow cytometric analysis (reference value: 23.53%); assay type: functional; in short: as §3
Bel-7402 [24] = experiment: Cell cycle arrest in human Bel7402 cells assessed as G2/G1 phase ratio level at 0.8 uM after 48 hrs by propidium iodide staining-based flow cytometric analysis (reference value: 1.82%); assay type: functional; in short: as §3
Bel-7402 [25] = experiment: Induction of apoptosis in human Bel7402 cells after 24 hrs by Annexin V-FITC/propidium iodide staining-based flow cytometric analysis; assay type: functional, cell-based
Bel-7402 [26] = experiment: Induction of apoptosis in human Bel7402 cells assessed as downregulation of Bcl2 expression after 48 hrs by Western blot analysis; assay type: functional, cell-based; in short: as §4
Bel-7402 [27] = experiment: Induction of apoptosis in human Bel7402 cells assessed as early apoptotic cells at 0.4 uM after 24 hrs by Annexin V-FITC/propidium iodide staining-based flow cytometric analysis (reference value: 1.07%); assay type: functional
Bel-7402 [28] = experiment: Induction of apoptosis in human Bel7402 cells assessed as early apoptotic cells at 0.8 uM after 24 hrs by Annexin V-FITC/propidium iodide staining-based flow cytometric analysis (reference value: 1.07%); assay type: functional
Bel-7402 [29] = experiment: Induction of apoptosis in human Bel7402 cells assessed as upregulation of caspase3 expression after 48 hrs by Western blot analysis; assay type: functional, cell-based; in short: as §4
Bel-7402 [30] = experiment: Cell cycle arrest in human Bel7402 cells assessed as accumulation of cells at S phase at 1.2 uM after 48 hrs by propidium iodide staining-based flow cytometric analysis (reference value: 12.92%); assay type: functional; in short: as §3
Bel-7402 [31] = experiment: Cell cycle arrest in human Bel7402 cells assessed as accumulation of cells at S phase at 0.4 uM after 48 hrs by propidium iodide staining-based flow cytometric analysis (reference value: 12.92%); assay type: functional; in short: as §3
Bel-7402 [32] = experiment: Induction of apoptosis in human Bel7402 cells assessed as chromatin condensation at 0.4 to 1.2 uM after 48 hrs by Hoechst […] staining-based fluorescent microscopic analysis; assay type: functional, cell-based
In short: (§5)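 Bel-7402 cells were seeded in 6-well plates in 2 mL medium and grown 24 h. Compound was then added for 48 h, with a vehicle control. Nuclei were stained with Hoechst 33258 and examined by fluorescence microscopy for chromatin condensation and nuclear disintegration.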

Bel-7402 [33] = experiment: Cell cycle arrest in human Bel7402 cells assessed as accumulation of cells at G2 phase at 1.2 uM after 48 hrs by propidium iodide staining-based flow cytometric analysis (reference value: 23.53%); assay type: functional; in short: as §3
Bel-7402 [34] = experiment: Induction of apoptosis in human Bel7402 cells assessed as nuclear disintegration at 0.4 to 1.2 uM after 48 hrs by Hoechst […] staining-based fluorescent microscopic analysis; assay type: functional, cell-based; in short: as §5
Bel-7402 [35] = experiment: Induction of apoptosis in human Bel7402 cells assessed as late apoptotic cells at 0.8 uM after 24 hrs by Annexin V-FITC/propidium iodide staining-based flow cytometric analysis (reference value: 0.96%); assay type: functional
Bel-7402 [36] = experiment: Cell cycle arrest in human Bel7402 cells assessed as G2/G1 phase ratio level at 0.4 uM after 48 hrs by propidium iodide staining-based flow cytometric analysis (reference value: 1.82%); assay type: functional; in short: as §3

C=C1C(=O)[C@@]23C(=O)O[C@H]4CCC(C)(C)[C@H]5[C@H](O)OC[C@@]45[C@@H]2CC[C@@H]1[C@H]3O
IC50 (L02): 27.1 µM | IC50 (Bel7402/5-FU): 44.3 µM | IC50 (HL-60): 28.1 µM | IC50 (PC-3): 30.6 µM | IC50 (Bel-7402 [1]): 32.1 µM | selectivity ratio [2]: 0.8

C=C1C(=O)[C@@]23C(=O)O[C@H]4CCC(C)(C)[C@H]5[C@H](O)OC[C@@]45[C@@H]2CC[C@@H]1[C@H]3OC(=O)c1ccc(N(CCCl)CCCl)cc1
IC50 (L02): > 100 µM | IC50 (Bel7402/5-FU): 2.07 µM | Activity (Bel-7402 [3]): 40% | Activity (Bel-7402 [4]): 8.38% | Activity (Bel-7402 [5]): 14.42% | Ratio (Bel-7402 [6]): 1.84 | Activity (Bel-7402 [7]): 4.33% | Activity (Bel-7402 [8]): 19.39% | Activity (Bel-7402 [9]): 4.23% | Activity (Bel-7402 [10]): 14.38% | Activity (Bel-7402 [11]): Dose-dependent effect | Activity (Bel-7402 [12]): 7.07% | Activity (Bel-7402 [13]): 41.53% | Activity (Bel-7402 [14]): 20.93% | Activity (Bel-7402 [15]): Dose-dependent effect | Activity (Bel-7402 [16]): Dose-dependent effect | Activity (Bel-7402 [17]): 66.71% | Activity (Bel-7402 [18]): 69.71% | Activity (Bel-7402 [19]): 18.15% | Activity (Bel-7402 [20]): Dose-dependent effect | IC50 (HL-60): 7.83 µM | Activity (Bel-7402 [21]): Dose-dependent effect | Activity (Bel-7402 [22]): 72.09% | Activity (Bel-7402 [23]): 15.87% | IC50 (PC-3): 3.97 µM | Ratio (Bel-7402 [24]): 1.85 | Activity (Bel-7402 [25]): Dose-dependent effect | Activity (Bel-7402 [26]): Dose-dependent effect | Activity (Bel-7402 [27]): 11.8% | Activity (Bel-7402 [28]): 24.22% | IC50 (Bel-7402 [1]): 0.77 µM | Activity (Bel-7402 [29]): Dose-dependent effect | selectivity ratio [2]: > 130 | Activity (Bel-7402 [30]): 14.59% | Activity (Bel-7402 [31]): 15.15% | Activity (Bel-7402 [32]): Active | Activity (Bel-7402 [33]): 13.33% | Activity (Bel-7402 [34]): Active | Activity (Bel-7402 [35]): 11.31% | Ratio (Bel-7402 [36]): 1.84

C=C1C(=O)[C@@]23C(=O)O[C@H]4CCC(C)(C)[C@H]5C(=O)OC[C@@]45[C@@H]2CC[C@@H]1[C@H]3OC(=O)CCCc1ccc(N(CCCl)CCCl)cc1
IC50 (L02): 49.8 µM | IC50 (Bel7402/5-FU): 15.6 µM | IC50 (HL-60): 9.94 µM | IC50 (PC-3): 5.5 µM | IC50 (Bel-7402 [1]): 3.06 µM | selectivity ratio [2]: 16.3
